According to ChEMBL document CHEMBL1811814, “Synthesis and evaluation of indole, pyrazole, chromone and pyrimidine based conjugates for tumor growth inhibitory activities--development of highly efficacious cytotoxic agents” (Eur J Med Chem, 2010):

Key:
Format in all cases: functional
Design in all cases: scale not given: the % may be the effect or the level left
T47D = assay: Growth inhibition of human T47D cells assessed tumor cell growth at 10^-5 M
Procedure, shortened: (§1)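 Single-dose screen at 10^-5 M across the 60 human tumor cell line panel, run to NCI standards. The value is the percent growth of each cell line in the presence of compound. Compounds active at this dose moved on to five-concentration testing (10^-4 to 10^-8 M).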

MOLT-4 = assay: Growth inhibition of human MOLT4 cells assessed tumor cell growth at 10^-5 M
Procedure, shortened: (§2)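 NCI 60-human-tumor-cell-line panel screen. Each compound was tested at a single concentration of 10^-5 M, and percent growth of tumor cells was recorded for each cell line. Growth inhibition was expressed from these percent-growth values.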

DU-145 = assay: Growth inhibition of human DU145 cells assessed tumor cell growth at 10^-5 M; procedure, shortened: as §2
LOX IMVI = assay: Growth inhibition of human LOXIMVI cells assessed tumor cell growth at 10^-5 M; procedure, shortened: as §2
HCT-15 = assay: Growth inhibition of human HCT15 cells assessed tumor cell growth at 10^-5 M; procedure, shortened: as §2
ACHN = assay: Growth inhibition of human ACHN cells assessed tumor cell growth at 10^-5 M; procedure, shortened: as §2
U-251 = assay: Growth inhibition of human U251 cells assessed tumor cell growth at 10^-5 M; procedure, shortened: as §1
HCT-116 = assay: Growth inhibition of human HCT116 cells assessed tumor cell growth at 10^-5 M; procedure, shortened: as §2
PC-3 = assay: Growth inhibition of human PC3 cells assessed tumor cell growth at 10^-5 M; procedure, shortened: as §2
SK-OV-3 = assay: Growth inhibition of human SKOV3 cells assessed tumor cell growth at 10^-5 M; procedure, shortened: as §2
SK-MEL-28 = assay: Growth inhibition of human SK-MEL-28 cells assessed tumor cell growth at 10^-5 M; procedure, shortened: as §2
MDA-MB-231 = assay: Growth inhibition of human MDA-MB-231 cells assessed tumor cell growth at 10^-5 M; procedure, shortened: as §2
786-0 = assay: Growth inhibition of human 786-0 cells assessed tumor cell growth at 10^-5 M; procedure, shortened: as §2
SK-MEL-2 = assay: Growth inhibition of human SK-MEL-2 cells assessed tumor cell growth at 10^-5 M; procedure, shortened: as §2
HL-60(TB) = assay: Growth inhibition of human HL-60(TB) cells assessed tumor cell growth at 10^-5 M
Procedure, shortened: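 HL-60(TB), part of the 60-line panel, tested at a single concentration of 10^-5 M. The read-out is percent tumor cell growth relative to untreated growth.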

Malme-3M = assay: Growth inhibition of human MALME-3M cells assessed tumor cell growth at 10^-5 M; procedure, shortened: as §2
NCI-H23 = assay: Growth inhibition of human NCI-H23 cells assessed tumor cell growth at 10^-5 M; procedure, shortened: as §2
COLO 205 = assay: Growth inhibition of human COLO205 cells assessed tumor cell growth at 10^-5 M; procedure, shortened: as §2
TK-10 = assay: Growth inhibition of human TK10 cells assessed tumor cell growth at 10^-5 M; procedure, shortened: as §1
HT-29 = assay: Growth inhibition of human HT-29 cells assessed tumor cell growth at 10^-5 M; procedure, shortened: as §2
OVCAR-5 = assay: Growth inhibition of human OVCAR5 cells assessed tumor cell growth at 10^-5 M; procedure, shortened: as §2
SK-MEL-5 = assay: Growth inhibition of human SK-MEL-5 cells assessed tumor cell growth at 10^-5 M; procedure, shortened: as §2
SN12C = assay: Growth inhibition of human SN12C cells assessed tumor cell growth at 10^-5 M; procedure, shortened: as §2
K562 = assay: Growth inhibition of human K562 cells assessed tumor cell growth at 10^-5 M; procedure, shortened: as §2
CAKI-1 = assay: Growth inhibition of human Caki1 cells assessed tumor cell growth at 10^-5 M; procedure, shortened: as §2
KM12 = assay: Growth inhibition of human KM12 cells assessed tumor cell growth at 10^-5 M; procedure, shortened: as §2
SNB-19 = assay: Growth inhibition of human SNB19 cells assessed tumor cell growth at 10^-5 M; procedure, shortened: as §1
UACC-62 = assay: Growth inhibition of human UACC62 cells assessed tumor cell growth at 10^-5 M; procedure, shortened: as §1
SNB-75 = assay: Growth inhibition of human SNB75 cells assessed tumor cell growth at 10^-5 M; procedure, shortened: as §1
MDA-MB-468 = assay: Growth inhibition of human MDA-MB-468 cells assessed tumor cell growth at 10^-5 M; procedure, shortened: as §2
OVCAR-8 = assay: Growth inhibition of human OVCAR8 cells assessed tumor cell growth at 10^-5 M; procedure, shortened: as §2
SW-620 = assay: Growth inhibition of human SW620 cells assessed tumor cell growth at 10^-5 M; procedure, shortened: as §1
HOP-62 = assay: Growth inhibition of human HOP62 cells assessed tumor cell growth at 10^-5 M; procedure, shortened: as §2
EKVX = assay: Growth inhibition of human EKVX cells assessed tumor cell growth at 10^-5 M; procedure, shortened: as §2
CCRF-CEM = assay: Growth inhibition of human CCRF-CEM cells assessed tumor cell growth at 10^-5 M; procedure, shortened: as §2
NCI-H322M = assay: Growth inhibition of human NCI-H322M cells assessed tumor cell growth at 10^-5 M; procedure, shortened: as §2
MDA-MB-435 = assay: Growth inhibition of human MDA-MB-435 cells assessed tumor cell growth at 10^-5 M; procedure, shortened: as §2
A549 = assay: Growth inhibition of human A549 cells assessed tumor cell growth at 10^-5 M; procedure, shortened: as §2
SF-539 = assay: Growth inhibition of human SF539 cells assessed tumor cell growth at 10^-5 M; procedure, shortened: as §2
UACC-257 = assay: Growth inhibition of human UACC257 cells assessed tumor cell growth at 10^-5 M; procedure, shortened: as §1
UO-31 = assay: Growth inhibition of human UO31 cells assessed tumor cell growth at 10^-5 M; procedure, shortened: as §1
HCC 2998 = assay: Growth inhibition of human HCC2998 cells assessed tumor cell growth at 10^-5 M; procedure, shortened: as §2
SF-268 = assay: Growth inhibition of human SF268 cells assessed tumor cell growth at 10^-5 M; procedure, shortened: as §2
M14 = assay: Growth inhibition of human M14 cells assessed tumor cell growth at 10^-5 M; procedure, shortened: as §2
BT-549 = assay: Growth inhibition of human BT549 cells assessed tumor cell growth at 10^-5 M; procedure, shortened: as §2
MCF7 = assay: Growth inhibition of human MCF7 cells assessed tumor cell growth at 10^-5 M; procedure, shortened: as §2
IGROV-1 = assay: Growth inhibition of human IGROV1 cells assessed tumor cell growth at 10^-5 M; procedure, shortened: as §2
SF-295 = assay: Growth inhibition of human SF295 cells assessed tumor cell growth at 10^-5 M; procedure, shortened: as §2
NCI-H460 = assay: Growth inhibition of human NCI-H460 cells assessed tumor cell growth at 10^-5 M; procedure, shortened: as §2
OVCAR-3 = assay: Growth inhibition of human OVCAR3 cells assessed tumor cell growth at 10^-5 M; procedure, shortened: as §2
NCI-H522 = assay: Growth inhibition of human NCI-H522 cells assessed tumor cell growth at 10^-5 M; procedure, shortened: as §2
[1] = Growth inhibition of human Hs 578T cells assessed tumor cell growth at 10^-5 M; procedure, shortened: as §2
HOP-92 = assay: Growth inhibition of human HOP92 cells assessed tumor cell growth at 10^-5 M; procedure, shortened: as §2
NCI/ADR-RES = assay: Growth inhibition of human NCI/ADR-RES cells assessed tumor cell growth at 10^-5 M; procedure, shortened: as §2
A498 = assay: Growth inhibition of human A498 cells assessed tumor cell growth at 10^-5 M; procedure, shortened: as §2
NCI-H226 = assay: Growth inhibition of human NCI-H226 cells assessed tumor cell growth at 10^-5 M; procedure, shortened: as §2
OVCAR-4 = assay: Growth inhibition of human OVCAR4 cells assessed tumor cell growth at 10^-5 M; procedure, shortened: as §2
RXF 393 = assay: Growth inhibition of human RXF393 cells assessed tumor cell growth at 10^-5 M; procedure, shortened: as §2

`C=CCn1cc(/C=C2\C(=O)N(c3cccc(Cl)c3)N=C2C)c2ccccc21` gave an Activity (T47D) of 69.36%, an Activity (MOLT-4) of 75.53% and an Activity (DU-145) of 101.89%. For the same compound, the Activity (LOX IMVI) was 90.56%, the Activity (HCT-15) was 96.63% and the Activity (ACHN) was 94.59%. For the same compound, the Activity (U-251) was 98.8%, the Activity (HCT-116) was 89.43% and the Activity (PC-3) was 101.22%. For the same compound, the Activity (SK-OV-3) was 94.6%, the Activity (SK-MEL-28) was 97.08% and the Activity (MDA-MB-231) was 84.32%. The Activity (786-0) was 115.97%, the Activity (SK-MEL-2) was 100.76% and the Activity (HL-60(TB)) was 99.5%. For the same compound, the Activity (Malme-3M) was 106.35%, the Activity (NCI-H23) was 75.8% and the Activity (COLO 205) was 113.25%. The Activity (TK-10) was 110.49%, the Activity (HT-29) was 105.44% and the Activity (OVCAR-5) was 86.3%. For the same compound, the Activity (SK-MEL-5) was 85.6%, the Activity (SN12C) was 101.52% and the Activity (K562) was 77.68%. For the same compound, the Activity (CAKI-1) was 73.37%, the Activity (KM12) was 90.06% and the Activity (SNB-19) was 109.63%. The Activity (UACC-62) was 69.6%, the Activity (SNB-75) was 71.75% and the Activity (MDA-MB-468) was 84.91%. For the same compound, the Activity (OVCAR-8) was 88.73%, the Activity (SW-620) was 97.77% and the Activity (HOP-62) was 102.06%. For the same compound, the Activity (EKVX) was 54.36%, the Activity (CCRF-CEM) was 94.38% and the Activity (NCI-H322M) was 79.41%. It also gave an Activity (MDA-MB-435) of 84.21%, an Activity (A549) of 104.05% and an Activity (SF-539) of 97.52%. It also gave an Activity (UACC-257) of 88.64%, an Activity (UO-31) of 74.52% and an Activity (HCC 2998) of 103.61%. It also gave an Activity (SF-268) of 101.01%, an Activity (M14) of 96.28% and an Activity (BT-549) of 89.1%. For the same compound, the Activity (MCF7) was 79.85%, the Activity (IGROV-1) was 98.62% and the Activity (SF-295) was 89.63%. It also gave an Activity (NCI-H460) of 91.1%, an Activity (OVCAR-3) of 116.71% and an Activity (NCI-H522) of 104.32%. It also gave an Activity [1] of 97.36%, an Activity (HOP-92) of 72.84% and an Activity (NCI/ADR-RES) of 91.67%. It also gave an Activity (A498) of 69.09%, an Activity (NCI-H226) of 70.94% and an Activity (OVCAR-4) of 82.6%. For the same compound, the Activity (RXF 393) was 90.86%.
